Assay results reported in ChEMBL document CHEMBL4024777, “Discovery of LY3104607: A Potent and Selective G Protein-Coupled Receptor 40 (GPR40) Agonist with Optimized Pharmacokinetic Properties to Support Once Daily Oral Treatment in Patients with Type 2 Diabetes Mellitus” (J Med Chem, 2018).
Active and inactive are the calls of the source. The rule behind the calls is not given here.

Experiments:
3T3-L1 = assay: Induction of adipogenesis in mouse 3T3L1 cells; format: functional, cell-based
How it was run: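 Adipogenesis was assessed in 3T3-L1 cells.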

[1] = target: T1, Peroxisome proliferator-activated receptor alpha (Homo sapiens) (UniProt Q07869); assay: Displacement of [3H]-agonist from human PPARalpha expressed in baculovirus infecetd Sf9 cells system up to 30 uM after 10 hrs in presence of DR2 by scintillation proximity assay
T1 sequence (whole entry): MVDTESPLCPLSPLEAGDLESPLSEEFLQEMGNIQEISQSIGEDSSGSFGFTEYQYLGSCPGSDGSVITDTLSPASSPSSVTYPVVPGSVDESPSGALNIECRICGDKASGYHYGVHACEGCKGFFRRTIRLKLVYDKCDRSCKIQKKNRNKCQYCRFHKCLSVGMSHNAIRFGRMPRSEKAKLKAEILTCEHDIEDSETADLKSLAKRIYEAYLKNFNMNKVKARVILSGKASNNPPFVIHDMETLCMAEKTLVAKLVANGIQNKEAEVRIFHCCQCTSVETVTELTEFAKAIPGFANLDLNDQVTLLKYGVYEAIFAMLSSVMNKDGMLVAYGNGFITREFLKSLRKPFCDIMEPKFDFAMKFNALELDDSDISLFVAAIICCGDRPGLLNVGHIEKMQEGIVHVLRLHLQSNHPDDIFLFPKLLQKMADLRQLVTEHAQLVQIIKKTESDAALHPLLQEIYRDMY
How it was run: (§1)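 PPAR alpha, delta and gamma binding and functional activity were each tested at concentrations up to 30 µM.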

Cytochrome P450 2D6 = Cytochrome P450 2D6 (Homo sapiens, UniProt P10635); assay: Inhibition of human CYP2D6; format: ADME
Cytochrome P450 2C9 = Cytochrome P450 2C9 (Homo sapiens, UniProt P11712); assay: Inhibition of human CYP2C9; format: ADME
[2] = AUC (0 to 24 hrs) in Sprague-Dawley rat at 100 mg/kg, po; format: ADME, organism-based; design: dose 100 mg/kg, time < 24 hr, route oral; conditions: in vivo
[3] = AUC (0 to 24 hrs) in Sprague-Dawley rat at 500 mg/kg, po; format: ADME, organism-based; design: dose 500 mg/kg, time < 24 hr, route oral; conditions: in vivo
[4] = Initial plasma concentration in Sprague-Dawley rat at 1 mg/kg, iv; format: ADME, organism-based
[5] = Cmax in Sprague-Dawley rat at 10 mg/kg, po; format: ADME, organism-based; design: dose 10 mg/kg, route oral; conditions: in vivo
[6] = Tmax in Sprague-Dawley rat at 100 mg/kg, po; format: ADME, organism-based; conditions: in vivo
[7] = Tmax in Sprague-Dawley rat at 500 mg/kg, po; format: ADME, organism-based; conditions: in vivo
[8] = AUC (0 to 24 hrs) in Beagle dog at 1 mg/kg, iv; format: ADME, organism-based, Canis lupus familiaris; design: time < 24 hr, dose 1 mg/kg, route intravenous; conditions: in vivo
[9] = AUC (0 to 24 hrs) in Beagle dog at 100 mg/kg, po; format: ADME, organism-based, Canis lupus familiaris; design: time < 24 hr, dose 100 mg/kg, route oral; conditions: in vivo
[10] = Initial plasma concentration in Beagle dog at 1 mg/kg, iv; format: ADME, organism-based, Canis lupus familiaris
[11] = Cmax in Beagle dog at 100 mg/kg, po; format: ADME, organism-based, Canis lupus familiaris; design: dose 100 mg/kg, route oral; conditions: in vivo
[12] = Tmax in Beagle dog at 3 mg/kg, po; format: ADME, organism-based, Canis lupus familiaris; conditions: in vivo
How it was run: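 Fasted dogs dosed orally at 3 mg/kg. […] Bioavailability is derived relative to the 1 mg/kg IV dose.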

[13] = Tmax in Beagle dog at 300 mg/kg, po; format: ADME, organism-based, Canis lupus familiaris; conditions: in vivo
How it was run: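 Dogs dosed orally at 30, 100 or 300 mg/kg, N = 2 per dose.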

[14] = Clearance in Beagle dog at 1 mg/kg, iv; format: ADME, organism-based, Canis lupus familiaris; conditions: in vivo
[15] = Half life in Beagle dog at 1 mg/kg, iv; format: ADME, organism-based, Canis lupus familiaris; conditions: in vivo
[16] = Half life in Beagle dog at 3 mg/kg, po; format: ADME, organism-based, Canis lupus familiaris; conditions: in vivo
[17] = Metabolic stability in mouse microsomes assessed as compound metabolized after 30 mins; format: ADME, Microsome; conditions: read-out: Drug metabolism
How it was run: (§2)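 Compound incubated 30 min with liver microsomes from mouse, rat, dog or human. Percent of compound metabolized recorded, as mean (SEM, n).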

[18] = Metabolic stability in rat microsomes assessed as compound metabolized after 30 mins; format: ADME, Microsome; conditions: read-out: Drug metabolism; how it was run: as §2
[19] = Metabolic stability in dog microsomes assessed as compound metabolized after 30 mins; format: ADME, Canis lupus familiaris, Microsome; conditions: read-out: Drug metabolism; how it was run: as §2
[20] = Aqueous solubility of the compound at pH 7.4; format: physicochemical
How it was run: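 Solubility was measured by DMSO/aqueous precipitation at pH 7.4 and reported as the last soluble concentration.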

[21] = target: Free fatty acid receptor 1 (Rattus norvegicus) (UniProt Q8K3T4); assay: Agonist activity at GPR40 in Sprague-Dawley rat islets assessed as glucose-stimulated insulin secretion levels at 10 uM in presence of 11.2 mM glucose by ELISA (reference value: 6.24 ng/ml)
Rattus norvegicus [22] = assay: Antidiabetic activity in po dosed Zucker fa/fa rat assessed as reduction in blood glucose AUC administered daily for 21 days followed by OGTT at 1 hr after compound dosing and measured 60 mins post glucose challenge by oral glucose tolerance test; format: functional
Rattus norvegicus [23] = assay: Antidiabetic activity in po dosed Zucker fa/fa rat assessed as reduction in blood glucose AUC administered for 1 day followed by OGTT at 1 hr after compound dosing and measured 60 mins post glucose challenge by oral glucose tolerance test; format: functional
How it was run: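 Male Zucker fa/fa rats, 10 weeks old, were dosed orally at 1, 3 and 10 mg/kg. The OGTT was run 1 h after dosing with an oral glucose challenge of 2 g/kg. The glucose AUC was calculated, and a dose-response curve gave the ED90.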

[24] = target: Free fatty acid receptor 1 (Homo sapiens, UniProt O14842); assay: Agonist activity at human GPR40 receptor expressed in HEK293 cells assessed as increase in intracellular calcium flux after 2.5 hrs measured over 3 mins in presence of 0.1% serum albumin by calcium 4 dye-based FLIPR assay; format: functional, cell-based
[25] = Drug metabolism in dog hepatocytes assessed as metabolite-B formation; format: ADME, cell-based, Canis lupus familiaris, Hepatocyte
[26] = Drug metabolism in rat hepatocytes assessed as glucuronidation; format: ADME, cell-based, Hepatocyte
[27] = Drug metabolism in mouse hepatocytes assessed as glucuronidation; format: ADME, cell-based, Hepatocyte
[28] = Drug metabolism in dog hepatocytes assessed as glucuronidation; format: ADME, cell-based, Canis lupus familiaris, Hepatocyte
[29] = target: T2, Peroxisome proliferator-activated receptor gamma (Homo sapiens) (UniProt P37231); assay: Agonist activity at […] human PPARgamma expressed in African green monkey CV1 cells up to 30 uM after 24 hrs by luciferase reporter gene assay; format: cell-based; how it was run: as §1
T2 sequence (whole entry): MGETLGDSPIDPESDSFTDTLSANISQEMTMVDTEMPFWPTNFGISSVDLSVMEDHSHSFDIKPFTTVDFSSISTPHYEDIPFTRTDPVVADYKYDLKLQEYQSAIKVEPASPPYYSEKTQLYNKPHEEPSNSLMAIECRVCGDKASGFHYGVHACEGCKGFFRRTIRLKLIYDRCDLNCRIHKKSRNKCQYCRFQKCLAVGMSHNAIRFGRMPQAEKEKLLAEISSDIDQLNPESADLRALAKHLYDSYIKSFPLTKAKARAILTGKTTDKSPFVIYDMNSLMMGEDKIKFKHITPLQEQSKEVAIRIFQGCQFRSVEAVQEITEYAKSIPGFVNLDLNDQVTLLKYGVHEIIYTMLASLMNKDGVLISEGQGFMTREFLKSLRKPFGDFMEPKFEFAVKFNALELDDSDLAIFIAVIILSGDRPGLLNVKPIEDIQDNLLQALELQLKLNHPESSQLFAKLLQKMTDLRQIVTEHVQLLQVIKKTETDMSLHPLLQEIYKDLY

Sequence of Free fatty acid receptor 1 (O14842 whole entry): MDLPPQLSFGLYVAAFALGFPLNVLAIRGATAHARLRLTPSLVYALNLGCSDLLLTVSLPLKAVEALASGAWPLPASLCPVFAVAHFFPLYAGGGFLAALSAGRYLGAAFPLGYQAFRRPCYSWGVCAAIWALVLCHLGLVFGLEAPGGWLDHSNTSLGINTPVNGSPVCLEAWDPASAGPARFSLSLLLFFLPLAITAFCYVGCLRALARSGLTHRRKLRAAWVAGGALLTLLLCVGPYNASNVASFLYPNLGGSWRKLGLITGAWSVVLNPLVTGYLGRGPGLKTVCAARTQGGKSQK
Sequence of Free fatty acid receptor 1 (Rattus norvegicus) (Q8K3T4 whole entry): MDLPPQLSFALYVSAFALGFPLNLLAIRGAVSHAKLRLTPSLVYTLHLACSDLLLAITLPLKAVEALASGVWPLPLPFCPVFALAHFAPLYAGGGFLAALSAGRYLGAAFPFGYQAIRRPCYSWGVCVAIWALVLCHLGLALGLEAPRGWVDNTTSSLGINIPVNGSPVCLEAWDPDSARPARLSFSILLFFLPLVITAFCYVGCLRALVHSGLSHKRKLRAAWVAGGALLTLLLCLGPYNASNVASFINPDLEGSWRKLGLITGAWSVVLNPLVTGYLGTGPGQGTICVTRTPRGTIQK
Sequence of Cytochrome P450 2C9 (P11712 whole entry): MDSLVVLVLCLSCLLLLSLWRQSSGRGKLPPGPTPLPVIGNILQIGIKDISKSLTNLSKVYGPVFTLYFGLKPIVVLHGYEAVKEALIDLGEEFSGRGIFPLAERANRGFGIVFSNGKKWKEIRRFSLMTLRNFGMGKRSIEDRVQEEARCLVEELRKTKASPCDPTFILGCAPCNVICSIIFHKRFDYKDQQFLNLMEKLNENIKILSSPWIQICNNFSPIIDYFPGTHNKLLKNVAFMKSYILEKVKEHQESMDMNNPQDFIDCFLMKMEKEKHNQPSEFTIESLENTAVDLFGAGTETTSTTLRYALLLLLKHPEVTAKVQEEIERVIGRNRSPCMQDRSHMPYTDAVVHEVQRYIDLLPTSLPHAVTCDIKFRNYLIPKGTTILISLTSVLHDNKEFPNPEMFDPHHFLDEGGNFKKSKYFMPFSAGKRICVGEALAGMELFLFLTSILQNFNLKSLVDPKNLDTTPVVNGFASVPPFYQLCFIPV
Sequence of Cytochrome P450 2D6 (P10635 whole entry): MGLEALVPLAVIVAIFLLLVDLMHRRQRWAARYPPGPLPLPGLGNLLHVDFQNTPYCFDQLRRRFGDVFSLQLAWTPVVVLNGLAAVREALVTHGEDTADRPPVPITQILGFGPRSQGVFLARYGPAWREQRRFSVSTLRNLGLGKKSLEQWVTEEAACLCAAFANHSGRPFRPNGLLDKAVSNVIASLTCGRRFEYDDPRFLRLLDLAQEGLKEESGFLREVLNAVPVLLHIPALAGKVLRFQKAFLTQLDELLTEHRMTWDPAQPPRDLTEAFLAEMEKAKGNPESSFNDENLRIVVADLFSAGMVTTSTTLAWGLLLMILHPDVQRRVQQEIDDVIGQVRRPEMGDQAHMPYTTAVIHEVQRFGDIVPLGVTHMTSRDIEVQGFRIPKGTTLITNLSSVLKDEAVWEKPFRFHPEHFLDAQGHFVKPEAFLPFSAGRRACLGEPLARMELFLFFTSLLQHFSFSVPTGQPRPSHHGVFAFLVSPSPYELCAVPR

## CC#C[C@@H](CC(=O)O)c1ccc(OCc2ccc3nc(-c4c(C)cccc4C)nn3c2)cc1
3T3-L1
  Activity: inactive
[1]
  Activity: inactive
Cytochrome P450 2D6
  IC50: > 60 µM
Cytochrome P450 2C9
  IC50: > 60 µM
[2]
  AUC(0-t) at 24 h: 2870 µg·h/mL
[3]
  AUC(0-t) at 24 h: 4790 µg·h/mL
[4]
  C0: 4340 ng/mL
[5]
  Cmax: 23700 ng/mL
[6]
  Tmax: 5.3 h
[7]
  Tmax: 6.7 h
[8]
  AUC(0-t) at 24 h: 27.3 µg·h/mL
[9]
  AUC(0-t) at 24 h: 3320 µg·h/mL
[10]
  C0: 8240 ng/mL
[11]
  Cmax: 260000 ng/mL
[12]
  Tmax: 0.67 h
[13]
  Tmax: 6 h
[14]
  clearance: 0.601 mL/min/kg
[15]
  half-life: 6.53 h
[16]
  half-life: 5.49 h
[17]
  metabolised at 0.5 h: 7%
[18]
  metabolised at 0.5 h: 10%
[19]
  metabolised at 0.5 h: 5%
[20]
  solubility: > 100 µM
[21]
  Activity: 19.4 ng/mL
Rattus norvegicus [22]
  ED90: 5 mg/kg
Rattus norvegicus [23]
  ED90: 4.1 mg/kg
[24]
  Activity: Active
[25]
  Drug metabolism: Metabolite_Detected
[26]
  Drug metabolism: Metabolite_Detected
[27]
  Drug metabolism: Metabolite_Detected
[28]
  Drug metabolism: Metabolite_Detected
[29]
  Activity: inactive
